Data as given in ChEMBL document CHEMBL3734720, “Synthesis of thiophene-thiosemicarbazone derivatives and evaluation of their in vitro and in vivo antitumor activities” (Eur J Med Chem, 2015).

Columns and labels:
[1] = Antitumor activity against mouse EAT implanted in Balb/C mouse assessed as change in paw volume at 40 mg/kg, po administered on day 3 post tumor inoculation measured on day 9 by plethysmometer analysis (reference value: 95.5 +/- 5.2%); format: functional
[2] = Antitumor activity against mouse EAT implanted in Balb/C mouse assessed as change in paw volume at 40 mg/kg, po administered on day 3 post tumor inoculation measured on day 12 by plethysmometer analysis (reference value: 125.5 +/- 7.5%); format: functional
[3] = Antitumor activity against mouse EAT implanted in Balb/C mouse assessed as change in paw volume at 40 mg/kg, po administered on day 3 post tumor inoculation measured on day 6 by plethysmometer analysis (reference value: 86.1 +/- 5.7%); format: functional
[4] = Antitumor activity against mouse EAT implanted in Balb/C mouse assessed as change in paw volume at 40 mg/kg, po administered on day 3 post tumor inoculation measured on day 3 by plethysmometer analysis (reference value: 40.2 +/- 7.0%); format: functional
[5] = Antitumor activity against mouse EAT implanted in Balb/C mouse assessed as change in paw volume at 40 mg/kg, po administered on day 3 post tumor inoculation measured on day 15 by plethysmometer analysis (reference value: 166.5 +/- 6.0%); format: functional
786-0 [6] = test: Cell cycle arrest in human 786-0 cells assessed as accumulation at Sub G1 phase at 1.25 nM after 24 hrs by propidium iodide based flow cytometric analysis (reference value: 3.0 +/- 0.7%); format: functional
786-0 [7] = test: Cell cycle arrest in human 786-0 cells assessed as accumulation at S phase at 1.25 nM after 24 hrs by propidium iodide based flow cytometric analysis (reference value: 14.6 +/- 1.3%); format: functional
786-0 [8] = test: Cell cycle arrest in human 786-0 cells assessed as accumulation at G2/M phase at 1.25 nM after 24 hrs by propidium iodide based flow cytometric analysis (reference value: 35.7 +/- 0.9%); format: functional
786-0 [9] = test: Cell cycle arrest in human 786-0 cells assessed as reduction in G1 phase at 1.25 nM after 24 hrs by propidium iodide based flow cytometric analysis (reference value: 46.7 +/- 0.8%); format: functional; set-up: scale not given: the % may be the effect or the level left
MCF7 = test: Antiproliferative activity against human MCF7 cells assessed as growth inhibition after 48 hrs by SRB assay; format: functional; settings: MCF7, 48 h
How it was run: (§1)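 Cells exposed 48 h at 37 °C, 5% CO2 to 0.25, 2.5, 25 and 250 µg/mL in DMSO/RPMI (final DMSO 0.1%); doxorubicin standard at 0.025–25 µg/mL. Plates fixed with 50% TCA before (T0) and after treatment; protein content read by sulforhodamine B at 540 nm. GI50 (µM) from nonlinear regression of concentration–response curves; triplicate.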

[10] = Antiproliferative activity against human PC3 cells assessed as growth inhibition after 48 hrs by SRB assay; format: functional; settings: PC-3, 48 h; how it was run: as §1
HT-29 = test: Antiproliferative activity against human HT-29 cells assessed as growth inhibition after 48 hrs by SRB assay; format: functional; settings: HT-29, 48 h; how it was run: as §1
[11] = Antiproliferative activity against human NCI-ADR-RES cells assessed as growth inhibition after 48 hrs by SRB assay; format: functional; how it was run: as §1
K562 = test: Antiproliferative activity against human K562 cells assessed as growth inhibition after 48 hrs by SRB assay; format: functional; settings: K562, 48 h; how it was run: as §1
786-0 [12] = test: Antiproliferative activity against human 786-0 cells assessed as growth inhibition after 48 hrs by SRB assay; format: functional; settings: 786-0, 48 h; how it was run: as §1
[13] = Antiproliferative activity against human HaCaT cells assessed as growth inhibition after 48 hrs by SRB assay; format: cell-based; how it was run: as §1
U-251 = test: Antiproliferative activity against human U251 cells assessed as growth inhibition after 48 hrs by SRB assay; format: functional; settings: U-251, 48 h; how it was run: as §1
NCI-H460 = test: Antiproliferative activity against human NCI-H460 cells assessed as growth inhibition after 48 hrs by SRB assay; format: functional; settings: NCI-H460, 48 h; how it was run: as §1
[14] = Antiproliferative activity against human UACC62 cells assessed as growth inhibition after 48 hrs by SRB assay; format: functional; settings: UACC-62, 48 h; how it was run: as §1
[15] = Antitumor activity against mouse EAT implanted in Balb/C mouse assessed as change in paw volume at 3 mg/kg, ip administered on day 3 post tumor inoculation measured on day 3 by plethysmometer analysis (reference value: 40.2 +/- 7.0%); format: functional
[16] = Antitumor activity against mouse EAT implanted in Balb/C mouse assessed as change in paw volume at 3 mg/kg, ip administered on day 3 post tumor inoculation measured on day 12 by plethysmometer analysis (reference value: 125.5 +/- 7.5%); format: functional
[17] = Antitumor activity against mouse EAT implanted in Balb/C mouse assessed as change in paw volume at 3 mg/kg, ip administered on day 3 post tumor inoculation measured on day 15 by plethysmometer analysis (reference value: 166.5 +/- 6.0%); format: functional
[18] = Antitumor activity against mouse EAT implanted in Balb/C mouse assessed as change in paw volume at 3 mg/kg, ip administered on day 3 post tumor inoculation measured on day 9 by plethysmometer analysis (reference value: 95.5 +/- 5.2%); format: functional
[19] = Antitumor activity against mouse EAT implanted in Balb/C mouse assessed as change in paw volume at 3 mg/kg, ip administered on day 3 post tumor inoculation measured on day 6 by plethysmometer analysis (reference value: 86.1 +/- 5.7%); format: functional

SMILES | GI50 (MCF7) [µM] | GI50 (HT-29) [µM] | GI50 (K562) [µM] | GI50 (786-0 [12]) [µM] | GI50 (U-251) [µM] | GI50 (NCI-H460) [µM] | GI50 [10] [µM] | GI50 [11] [µM] | GI50 at 48 h [13] [µM] | GI50 [14] [µM] | other results
CN1C(C(=O)Nc2ccccn2)=C(O)c2ccccc2S1(=O)=O [PIROXICAM] |  |  |  |  |  |  |  |  |  |  | Activity [1]: 52.3%; Activity [2]: 34.9%; Activity [3]: 57.2%; Activity [4]: 42.2%; Activity [5]: 47.3%
COc1cc2c(c(OC)c1OC)-c1ccc(OC)c(=O)cc1[C@@H](NC(C)=O)CC2 [COLCHICINE] |  |  |  |  |  |  |  |  |  |  | Activity (786-0 [6]): 8.9%; Activity (786-0 [7]): 12.6%; Activity (786-0 [8]): 57.5%; Activity (786-0 [9]): 21.5%
S=C(N/N=C/c1cccs1)Nc1ccccc1 | 94.6 | > 100 | 16.7 | 50.4 | 74.7 | > 100 | > 100 | > 100 | > 100 | > 100 | 
S=C(N/N=C/c1cccs1)Nc1cccnc1 | > 100 | > 100 | 16.4 | 5.6 | 26 | 45.9 | > 100 | > 100 | 45.4 | > 100 | 
S=C(NCCc1ccccc1)N/N=C/c1cccs1 | > 100 | > 100 | > 100 | > 100 | > 100 | > 100 | > 100 | > 100 | > 100 | > 100 | 

Now from value to molecule, other results behind:

GI50 (MCF7) [µM] | GI50 (HT-29) [µM] | GI50 (K562) [µM] | GI50 (786-0 [12]) [µM] | GI50 (U-251) [µM] | GI50 (NCI-H460) [µM] | SMILES | GI50 [10] [µM] | GI50 [11] [µM] | GI50 at 48 h [13] [µM] | GI50 [14] [µM] | other results
> 100 | > 100 | 1.8 | 15.2 | 12.7 | > 100 | S=C(N/N=C/c1cccs1)Nc1cccc2ccccc12 | > 100 | 6.6 | 82.4 | > 100 | 
> 100 | > 100 | 6 | 21.2 | > 100 | > 100 | C=CCNC(=S)N/N=C/c1cccs1 | > 100 | > 100 | > 100 | > 100 | 
< 0.046 | 0.3 | < 0.046 | < 0.046 | < 0.046 | < 0.046 | COc1cccc2c1C(=O)c1c(O)c3c(c(O)c1C2=O)C[C@@](O)(C(=O)CO)C[C@@H]3O[C@H]1C[C@H](N)[C@H](O)[C@H](C)O1 [DOXORUBICIN] | 0.13 | 0.21 | < 0.046 | 0.05 | Activity [15]: 43.7%; Activity [16]: 39.6%; Activity [17]: 97.9%; Activity [18]: 69.8%; Activity [19]: 55.6%
> 100 | > 100 | 1.7 | > 100 | > 100 | > 100 | COc1ccc(NC(=S)N/N=C/c2cccs2)cc1 | > 100 | > 100 | > 100 | > 100 | 
> 100 | > 100 | 1.6 | 82.6 | > 100 | > 100 | CCc1ccc(NC(=S)N/N=C/c2cccs2)cc1 | > 100 | > 100 | 17.6 | > 100 | 
38.6 | > 100 | < 0.9 | 19.5 | 12.6 | 80.6 | Cc1ccc(NC(=S)N/N=C/c2cccs2)cc1 | 29.7 | 4.8 | 17.6 | 16.8 | 
> 100 | > 100 | 2 | 7.4 | 8.3 | > 100 | S=C(N/N=C/c1cccs1)Nc1ccc(Cl)cc1 | > 100 | 2.8 | 14.7 | 15.8 | 
